Here are results for three molecules from ChEMBL document CHEMBL1146240 (J Med Chem, 2007).

Series [1] deals with MC-38 (Mus musculus). In words: Induction of hemorrhagic necrosis in colon 38 tumor bearing C57B1/6 mouse at 25 mg/kg, ip after 24 hrs relative to control. The following applies: route intraperitoneal.
The test system of series [2] is Splenocyte. In words: Induction of TNF secretion in mouse splenocytes at 10 ug/mL after 4 hrs. Format: functional. The method in brief: (§1)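 Primary male mouse splenocytes, RBC-lysed, plated at 3 × 10⁶ cells/well in Alpha-MEM with 10% FCS. Treated with compound for 4 h at 37 °C. Supernatant TNF measured by ELISA, each sample in duplicate, with triplicate wells per condition. Mean ± SEM reported.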

Series [3] relates to HECPP. In words: Activation of NF-kappaB in HECPP cells at 10 ug/mL. As to conditions: Mus musculus. Format: functional, cell-based. The method in brief:
(§2)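 HECPP murine endothelial cells (2.5 × 10⁷) exposed to compound for 2 h. Nuclear extracts prepared, and 5 µg nuclear protein incubated with poly(dI/dC) on ice for 10 min. A ³²P-labeled κ-enhancer NF-κB consensus oligonucleotide was then added. Complexes were resolved on a 4% polyacrylamide gel in 0.25× TBE at 150 V for 2 h, then read by autoradiography (EMSA).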

Series [4] concerns Splenocyte. In words: Induction of TNF secretion in mouse splenocytes at 30 ug/mL after 4 hrs. Format: functional. A digest of the protocol: as §1
A short description of series [5]: Induction of TNF production in murine splenocytes at 100 ug/mL.
The nature of series [6]: Cytotoxicity against HECPP cells assessed as reduction of cell viability at 300 ug/mL after 24 hrs by MTT assay. Format: cell-based. As to conditions: mouse. The method in brief: (§3)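 HECPP murine endothelial cells in M199 with 10% FCS, 37 °C, 5% CO₂. Seeded at 10⁵ cells/well, incubated overnight, then exposed to compound for 24 h. MTT added for 2 h and formazan dissolved in 0.04 N HCl/isopropanol. Absorbance read at 550 nm with 630 nm reference, expressed as percent of metabolically active cells.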

In series [7] the test system is HECPP. Nature of the series: Activation of NF-kappaB in HECPP cells at 30 ug/mL. Format: functional, cell-based. The following applies: Mus musculus. The method in brief: as §2
Series [8] relates to MC-38 (Mus musculus). Nature of the series: Induction of hemorrhagic necrosis in colon 38 tumor bearing C57B1/6 mouse at 190 mg/kg, ip after 24 hrs relative to control. The following applies: route intraperitoneal.
Series [9] in a line: Cytotoxicity against HECPP cells assessed as reduction of cell viability at 600 ug/mL after 24 hrs by MTT assay. Format: cell-based. As to conditions: mouse. A digest of the protocol:
as §3
In general terms: Tetrazolium dyes change colour on reduction, which living cells bring about.

In series [10] the test system is Splenocyte. Nature of the series: Induction of TNF secretion in mouse splenocytes at 100 ug/mL after 4 hrs. It is filed as functional. A digest of the protocol: as §1
Series [11] relates to MC-38 (Mus musculus). In words: Induction of hemorrhagic necrosis in colon 38 tumor bearing C57B1/6 mouse at 200 mg/kg, ip after 24 hrs relative to control. The following applies: route intraperitoneal.
The test system of series [12] is HECPP. In words: Activation of NF-kappaB in HECPP cells at 300 ug/mL. It is filed as functional, cell-based. As to conditions: Mus musculus. The method in brief:
as §2

The test system of series [13] is HECPP. In words: Activation of NF-kappaB in HECPP cells at 1000 ug/mL. Format: functional, cell-based. The following applies: Mus musculus. The method in brief:
as §2

SMILES strings stand for the structures. Activity calls are given as the source filed them. The rule behind the calls is not given here. Where only a bound is given, the exact number is not on record here.

`Cc1ccc2c(=O)c3cccc(CC(=O)O)c3oc2c1C` [VADIMEZAN]: the results for the Activity in the series with MC-38 (Mus musculus) [1] and in the series with Splenocyte [2] were >95% and 180 pg/mL, respectively. Besides, the outcome in the series on HECPP [3] was Active.

Take `Cc1ccc2c(=O)c3cccc(CC(=O)O)c3oc2c1N=[N+]=[N-]`: the figures for the Activity (with Splenocyte [4]; in [6]; in the series on MC-38 (Mus musculus) [8]) were <50 pg/mL, 50% and >95%, respectively. In addition, the TNF production in series [5] is <50 pg/mL. In addition, the result with HECPP [7] was Active.

Regarding `[N-]=[N+]=Nc1cccc2c(=O)c3cccc(CC(=O)O)c3oc12`, the Activity in series [9] was 50%; in the series on Splenocyte [10], 110 pg/mL; in the series on MC-38 (Mus musculus) [11], >95%. Further, the outcome in the series with HECPP [12] and with HECPP [13] was Active.
